This passage reports IC50 and inhibition results from ChEMBL document CHEMBL3112585, “Inhibition of reverse transcriptase and Taq DNA polymerase by compounds possessing the coumarin framework” (Bioorg Med Chem Lett, 2014).

A word on the IC50: it is the concentration that gives 50% inhibition. A high value points to weaker potency in that assay.

Assay [1] has as its target DNA polymerase I, thermostable (Thermus aquaticus, UniProt P19821). The experiment in a line: (§1) Inhibition of Thermus aquaticus taq DNA polymerase by PCR analysis. In a few lines: (§2)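 PCR with 2.5 U Taq polymerase in 40 mM Tris-acetate pH 8.3, 15 mM MgCl2, […], 2.5 mM each dNTP; compounds in DMSO at varying concentrations. 35 cycles: 95 °C 1 min, anneal 56 °C, extend 72 °C 90 s. Ethidium bromide-stained gel band intensities scanned; IC50 = concentration inhibiting activity 50%.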

The target of assay [2] is DNA polymerase I, thermostable (Thermus aquaticus) (UniProt P19821). Described as §1. In a few lines: as §2
Assay [3] is described as follows: Inhibition of MMLV reverse transcriptase using desoxynucleotide triphosphate as substrate after 10 mins by RT-PCR analysis. Further details: species or system Moloney murine leukemia virus. In short, it runs like this: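 Reverse transcription mix: 1 µg RNA in commercial buffer, 2.0 U MMLV-RT, 20 µM random primers, 1.0 mM each dNTP; compounds (DMSO) added at varying concentrations during RT step. Heated 70 °C 10 min, then incubated 1 h at […]. Products on ethidium bromide-stained agarose gel, band intensities quantified by scanning; IC50 = concentration giving 50% inhibition.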

Activity calls are given as the source filed them. The rule behind the calls is not given here.

DNA polymerase I, thermostable (Thermus aquaticus), sequence (P19821 whole entry): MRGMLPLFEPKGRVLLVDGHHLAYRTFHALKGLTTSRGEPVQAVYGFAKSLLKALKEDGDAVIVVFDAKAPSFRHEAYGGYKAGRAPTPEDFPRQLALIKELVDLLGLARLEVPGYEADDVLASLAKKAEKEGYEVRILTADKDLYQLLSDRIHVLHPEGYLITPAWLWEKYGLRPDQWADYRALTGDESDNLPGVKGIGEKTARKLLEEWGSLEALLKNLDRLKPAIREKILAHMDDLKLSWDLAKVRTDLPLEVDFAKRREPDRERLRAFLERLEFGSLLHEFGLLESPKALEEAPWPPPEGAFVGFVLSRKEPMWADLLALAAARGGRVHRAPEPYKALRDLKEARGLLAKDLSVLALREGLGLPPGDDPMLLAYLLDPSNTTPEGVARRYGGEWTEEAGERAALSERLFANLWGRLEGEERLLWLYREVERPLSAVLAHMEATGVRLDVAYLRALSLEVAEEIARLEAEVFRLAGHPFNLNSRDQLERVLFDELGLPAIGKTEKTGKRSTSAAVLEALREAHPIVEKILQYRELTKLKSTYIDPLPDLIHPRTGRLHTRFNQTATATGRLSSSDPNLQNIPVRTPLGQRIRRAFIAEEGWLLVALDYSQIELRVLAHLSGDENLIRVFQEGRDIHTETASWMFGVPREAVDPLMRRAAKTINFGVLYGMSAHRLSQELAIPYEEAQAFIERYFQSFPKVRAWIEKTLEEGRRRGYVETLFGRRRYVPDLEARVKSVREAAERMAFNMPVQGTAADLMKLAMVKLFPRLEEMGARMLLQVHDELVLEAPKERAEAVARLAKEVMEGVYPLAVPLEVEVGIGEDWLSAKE
DNA polymerase I, thermostable, sequence (P19821 whole entry): as above

For the molecule `C/C(=C\COc1c2c(cc3oc(=O)ccc13)OCO2)CO`, half-maximal inhibition in assay [1] (IC50) required 48.1 µM. The same measure, in the same setting: as for `CC(C)(O)C(Br)COc1c2c(cc3oc(=O)ccc13)OCO2` (stereo unspecified), the figure is 57.9 µM.

As to `C/C(C=O)=C\COc1c2c(cc3oc(=O)ccc13)OCO2`, the inhibition result in assay [2] was “inactive”. In assay [3], `C=CCc1c(O)c2ccccc2oc1=O` returned an IC50 of 51 µM. The inhibition result in assay [2] is “inactive”. In the case of `CC(C)(O)C(=O)COc1c2c(cc3oc(=O)ccc13)OCO2`, the inhibition entry in assay [2] is “inactive”. Still for that read-out and setting: for `CC(C)(O)C(O)COc1c2c(cc3oc(=O)ccc13)OCO2` (stereo unspecified) the value was “inactive”; for `CC(C)=CCOc1c2c(cc3oc(=O)ccc13)OCO2`, “inactive”. On to `O=c1ccc2ccccc2o1` [COUMARIN], for which the IC50 in assay [3] worked out at 38.6 µM. The inhibition result in assay [2] is “inactive”. With `COc1cc2c(c3oc(=O)ccc13)OCO2`, in assay [2], the inhibition entry was “inactive”.
